# Bioassay records (PubChem BioAssay)
# Only a sample is shown.
# Apaf-1 act – activators of human Apaf-1 apoptosome, primary screen, biochemical, DEVD-Rh110 fluorescence, uHTS. Apaf-1 apoptosome caspase-3 activation; active compounds read low. activity change, negative = activation, % at 20 µM. 330,000 compounds, 0.31% hits. AID 489031, 2010;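 active = activity change at or below -40% at 20 µM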
# Target sequence (O14727 whole entry, looked up): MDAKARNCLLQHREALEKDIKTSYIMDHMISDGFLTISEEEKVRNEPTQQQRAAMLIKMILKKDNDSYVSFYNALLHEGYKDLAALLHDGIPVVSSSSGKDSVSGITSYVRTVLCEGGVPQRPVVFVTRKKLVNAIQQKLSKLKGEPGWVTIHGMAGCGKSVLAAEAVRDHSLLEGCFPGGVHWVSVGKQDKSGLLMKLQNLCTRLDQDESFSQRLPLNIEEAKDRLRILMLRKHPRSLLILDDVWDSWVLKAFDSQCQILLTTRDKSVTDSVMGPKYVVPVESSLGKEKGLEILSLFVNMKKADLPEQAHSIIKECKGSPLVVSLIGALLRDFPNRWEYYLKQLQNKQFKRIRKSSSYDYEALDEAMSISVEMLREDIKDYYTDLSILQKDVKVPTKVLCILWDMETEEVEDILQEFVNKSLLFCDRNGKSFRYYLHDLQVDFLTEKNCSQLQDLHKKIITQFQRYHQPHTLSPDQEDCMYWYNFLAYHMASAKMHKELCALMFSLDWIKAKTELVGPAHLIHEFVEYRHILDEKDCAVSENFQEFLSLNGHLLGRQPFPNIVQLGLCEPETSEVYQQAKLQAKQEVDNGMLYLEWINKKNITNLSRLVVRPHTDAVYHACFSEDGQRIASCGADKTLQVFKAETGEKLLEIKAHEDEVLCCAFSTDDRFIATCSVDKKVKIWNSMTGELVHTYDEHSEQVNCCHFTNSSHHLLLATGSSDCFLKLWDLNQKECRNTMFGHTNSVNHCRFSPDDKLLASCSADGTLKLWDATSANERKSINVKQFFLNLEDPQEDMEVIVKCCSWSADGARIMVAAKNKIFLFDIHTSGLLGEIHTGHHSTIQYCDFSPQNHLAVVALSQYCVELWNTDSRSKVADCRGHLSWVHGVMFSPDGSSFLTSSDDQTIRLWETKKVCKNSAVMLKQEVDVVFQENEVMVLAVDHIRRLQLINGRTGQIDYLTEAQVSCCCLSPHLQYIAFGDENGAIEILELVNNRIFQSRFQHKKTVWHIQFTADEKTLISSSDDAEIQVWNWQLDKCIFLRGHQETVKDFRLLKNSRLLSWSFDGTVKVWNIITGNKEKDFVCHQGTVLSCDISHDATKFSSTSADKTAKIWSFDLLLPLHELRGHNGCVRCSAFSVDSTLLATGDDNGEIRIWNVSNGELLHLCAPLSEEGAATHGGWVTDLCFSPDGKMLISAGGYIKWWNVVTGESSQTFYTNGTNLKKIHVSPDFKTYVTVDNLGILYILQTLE
#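 Material: biochemical Apaf-1 apoptosome reconstitution; Medium: 20 mM HEPES buffer, pH 7.5, containing CHAPS and BSA; Reagent: dATP, cytochrome c, and (Z-DEVD)2-Rh110 caspase-3 substrate; Times: 30 min preincubation, 50 min reaction, room temperature; Signal: Rh110 fluorescence, excitation 480 nm, emission 540 nm; Measure: Caspase-3 activity via Apaf-1.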
# Rh110 interf act – Rh110 fluorescence interference by putative Apaf-1 activators, confirmation, artefact control for Apaf-1 activator project, biochemical, 20 µM | quenched caspase reaction, Ex480/Em540 | fluorescence interference (activity change), % at 20 µM, hits read low | 980 tested, under 10 active | shares compounds with Apaf-1 act | AID 504616, 2011;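 active = mean activity change at or below -40% when tested at 20 µM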
# Apaf-1 act conf2 – Apaf-1 activators, single-dose retest, confirmation, biochemical, fluorescence, DEVD-Rh110, 20 µM; 980 compounds, 5% hits; shares compounds with Apaf-1 act; AID 504617, 2011; activity change, negative = activation, % at 20 µM; reconstituted apoptosome caspase-3 activity; active compounds read low;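 active = mean activity change at or below -40%, meaning activation of 40% or more, at 20 µM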
# Hits are given with their value; 0 = inactive; - = not tested or not shown; + = active, no number.
SMILES,Apaf-1 act,Rh110 interf act,Apaf-1 act conf2
NC(=O)C1CCN(C2=C(Cl)C(=O)c3ccccc3C2=O)CC1,0,-,-
COc1ccc(C(=O)Nn2cnc3scc(-c4cccs4)c3c2=O)c(O)c1,-391,0,0
O=C(N/N=C\C=C\c1ccc([N+](=O)[O-])o1)c1cccs1,0,-,-
O=C(O)c1ccc2c(c1)-c1nc3ccccc3n1C2=O,-113,0,0
Cc1oc2cc(OCC(=O)O)ccc2c(=O)c1Oc1ccccc1,-99.8,0,0
CC(C)=CCC1=C(OCC(=O)O)C(=O)c2ccccc2C1=O,0,-,-
COc1cc2c(C#N)c(N3CCCCC3)nc(N)c2c(N)n1,0,-,-
COc1ccccc1NC(=O)c1nc[nH]c1C(=O)Nc1ccccc1OC,0,-,-
Cc1nc2c(=O)[nH]c(=S)n(C)c2nc1C,-263,0,0
COc1ccc(N2CC(C(=O)N/N=C/c3cc([N+](=O)[O-])ccc3O)CC2=O)cc1 (stereo unspecified),-318.3,0,0
CC(C)Oc1ccc(C2NC(=O)c3ccccc3O2)cc1 (stereo unspecified),-97.8,0,0
CCOC(=O)c1cc(-c2ccc(/C=C3/C(=O)N(c4ccc(C(=O)O)cc4)N=C3C)o2)ccc1Cl,0,-,-
O=C1C=C(O)c2cccc(O)c2C1=O,0,-,-
O=C(Nc1ccccc1OC(F)F)c1oc2ccccc2c1COc1ccccc1,-180.4,0,0
CC[C@@H](C)[C@@H]1CN([C@@H](CN2CCC[C@H]2CN2C(N)=NC[C@H]2C(C)C)C(C)C)C(=N)N1CCCC1CCCC1,0,-,-
CNC[C@H](Cc1ccccc1)NC[C@@H](Cc1cccc2ccccc12)NCCc1ccc(C)cc1,0,-,-
CCC(=O)OCCNc1cc(Sc2nc3ccccc3s2)c2nonc2c1[N+](=O)[O-],0,-,-
COc1ccc(OC)c2c1sc(=NC(=O)C(C)(C)C)n2C,-370.3,0,0
O=C(Cc1cc(=O)[nH][nH]1)N/N=C/c1ccccc1Cl,0,-,-
Fc1ccc(-[n+]2nc(Nc3ccccc3)sc2-c2c3ccccc3cc3ccccc23)cc1,0,-,-
Cc1cc(C)nc(N/N=C/c2ccc(N3CCOCC3)cc2)n1,-68,0,0
Nc1cc2nsnc2cc1Br,0,-,-
[O-]/C(=C(\C(=S)Nc1cccc2ccccc12)[n+]1ccccc1)c1ccc(Cl)s1,0,-,-
COc1cccc(-c2nnc(SC(C(=O)c3c[nH]c4ccccc34)c3ccccc3)n2C)c1 (stereo unspecified),0,-,-
CCCC1=Nc2cc(C(=O)NCCCOCC)ccc2Sc2ccccc21,0,-,-
SMILES,Apaf-1 act,Rh110 interf act,Apaf-1 act conf2
CC(Oc1ccc2ccccc2c1)C(=O)NNC(=O)Nc1ccccc1F (stereo unspecified),-132.1,0,0
Cc1ccc(N=Nc2c(N)[nH]n3c(=O)cc(-c4ccccc4)nc23)cc1,0,-,-
Cn1c2ccccc2c(=O)n2c(=O)c3ccccc3cc12,0,-,-
CCN(CC(=O)NCc1cccs1)C(=O)C1CC(=O)N(c2ccc(OC)cc2OC)C1 (stereo unspecified),0,-,-
CCN1CCN(c2ccc(S(=O)(=O)N3CCCCC3)cc2NC(=O)/C=C/c2cc(OC)ccc2OC)CC1,0,-,-
CCCCC(CC)COC(=O)C(C#N)=C(c1ccccc1)c1ccccc1 (stereo unspecified),-232,0,0
Cc1cc(C)c(S(=O)(=O)NCc2ccc3c(c2)cc(C)n3C)c(C)c1,0,-,-
Cc1[nH]n(-c2ccccc2)c(=O)c1C(C[N+](=O)[O-])c1ccc(F)cc1 (stereo unspecified),0,-,-
CN(C)CC/C=C1\c2ccccc2Sc2ccc(Cl)cc21,0,-,-
O=C(N/N=C1\C/C(=N\NC(=O)c2ccncc2)c2ccccc21)c1ccncc1,0,-,-
Cc1cccc(/C=N/Nc2cc(N3CCOCC3)nc(N3CCOCC3)n2)c1,0,-,-
COc1ccccc1C1/C(=C(\O)c2ccc3c(c2)OCCO3)C(=O)C(=O)N1CCCn1ccnc1 (stereo unspecified),0,-,-
COC1=C(Nc2ccc(C)cc2)C(=O)c2ccccc2C1=O,0,-,-
CSc1cccc(NC(=O)c2cccc3cccnc23)c1,-73,0,0
COc1ccc(C(=O)NCCCNC(=O)c2cc3ccccc3[nH]2)cc1OC,-161.9,0,0
O=C(Nc1ccc2c(c1)OCO2)[C@@H]1[C@@H]2C(=O)N(C3CCCCC3)C(=O)[C@@H]2C2c3ccccc3C=CN21 (stereo partly specified),0,-,-
Nc1cc(N2CCCC2)c(Cl)cc1[N+](=O)[O-],0,-,-
COc1ccc(/C=N/Nc2cc(C)nc3ccc(Br)cc23)cc1,0,-,-
CCCCCc1cc(=O)oc2c(C(CCN3CCCC(C)C3)c3ccc4c(c3)OCO4)c(OC)cc(OC)c12 (stereo unspecified),0,-,-
CC(C)c1nc(SCC(=O)c2c[nH]c3ccccc23)n[nH]1,-41,0,0
Nc1nnc2c(n1)CCCC2,0,-,-
Cn1c(=O)nc2n(Cc3ccccc3)c3ccccc3cc-2c1=O,-172.3,0,0
CSc1ccccc1NC(=O)c1cc(S(=O)(=O)N(C)C)ccc1N1CCCC1,0,-,-
COC(=O)NCc1ccc(Cl)c(Cl)c1,-71,0,0
CCOC(=O)N1CCC(NC(=O)CCC(=O)N2CCOc3ccccc32)CC1,-305,0,0
SMILES,Apaf-1 act,Rh110 interf act,Apaf-1 act conf2
CN(CC(=O)Nc1ccc(Cl)c(Cl)c1)C(=O)C12CC3CC(CC(C3)C1)C2,-86,0,0
CC(=O)OCC(=O)[C@@]1(O)CC[C@H]2[C@@H]3CCC4=CC(=O)CC[C@]4(C)[C@H]3[C@@H](O)C[C@@]21C,0,-,-
Cc1ccc2[nH]c(=O)c(C(c3nnnn3CC3CCCO3)N3CCc4ccccc4C3)cc2c1 (stereo unspecified),0,-,-
CCCCCCCCCCOC(=O)Cn1c(COc2ccc(OC)cc2)[n+](C)c2ccccc21,0,-,-
O=C(CNc1cccc2ccccc12)N/N=C/C(Br)=C/c1ccccc1,0,-,-
CCN(CC)c1ccc(/C=C2/C(=O)N(c3ccc([N+](=O)[O-])cc3)N=C2N2CCOCC2)cc1,0,-,-
CCCN(CC(=O)Nc1ccccc1C)C(=O)C1CC(=O)N(c2ccccc2C(C)CC)C1 (stereo unspecified),0,-,-
O=C(CSc1c[nH]c2ccccc12)N1CCOCC1,-42,0,0
O=C1CCNc2cc3ccccc3cc21,0,-,-
O=C(NCCc1ccccc1)c1ccccc1SCC(=O)N1CCCC1,0,-,-
